Experimental data as given in ChEMBL document CHEMBL1138359, “Syntheses of nicotinamide riboside and derivatives: effective agents for increasing nicotinamide adenine dinucleotide concentrations in mammalian cells” (J Med Chem, 2007).

Assays:
[1] = Cell viability in HEK293 cells at 750 uM after 48 hrs by MTT assay relative to control; format: cell-based; details: human, read-out: Activity
In short: (§1)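 Cells grown 24 h, then exposed to 750 µM compound for 48 h. Viability read by MTT assay and given as % of untreated control. Duplicate experiments.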

[2] = Cell viability in mouse Neuro 2a cells at 750 uM after 48 hrs by MTT assay relative to control; format: cell-based, N2a; details: read-out: Activity; in short: as §1
[3] = Cell viability in mouse AB1 cells at 750 uM after 48 hrs by MTT assay relative to control; format: cell-based; details: read-out: Activity; in short: as §1
[4] = Cytotoxicity against mouse Neuro 2a cells; format: cell-based; details: n2a
[5] = Cytotoxicity against mouse AB1 cells; format: cell-based
HEK293 [6] = experiment: Cytotoxicity against HEK293 cells; format: cell-based; details: human
HEK293 [7] = experiment: Increase in NAD+ concentration in HEK293 cells at 750 uM after 24 hrs by isotope-dilution technique; format: functional, Homo sapiens
[8] = Increase in NAD+ concentration in mouse Neuro 2a cells at 750 uM after 24 hrs by isotope-dilution technique; format: functional, N2a
[9] = Increase in NAD+ concentration in mouse AB1 cells at 750 uM after 24 hrs by isotope-dilution technique; format: functional
[10] = Increase in NAD+ concentration in mouse Neuro 2a cells at 670 uM after 24 hrs by isotope-dilution technique relative to control; format: functional, N2a
In short: (§2)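 Cells exposed to 670 µM compound for 24 h. NAD+ was then quantified by an MS-based isotope-dilution method using an 18O standard and expressed relative to untreated controls. All cell experiments were run in duplicate.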

HEK293 [11] = experiment: Increase in NAD+ concentration in HEK293 cells at 670 uM after 24 hrs by isotope-dilution technique relative to control; format: functional, Homo sapiens; in short: as §2
[12] = Increase in NAD+ concentration in mouse AB1 cells at 670 uM after 24 hrs by isotope-dilution technique relative to control; format: functional; in short: as §2

| SMILES | viability at 48 h, 750 µM [1] [%] | viability at 48 h, 750 µM [2] [%] | viability at 48 h, 750 µM [3] [%] | further results |
| --- | --- | --- | --- | --- |
| CCNC(=O)c1ccc[n+]([C@@H]2O[C@H](CO)[C@@H](O)[C@H]2O)c1 | 48 | 38 | 57 | – |
| C=CCNC(=O)c1ccc[n+]([C@@H]2O[C@H](CO)[C@@H](O)[C@H]2O)c1 | 78 | 80 | 57 | – |
| NC(=O)c1ccc[n+]([C@@H]2O[C@H](CO)[C@@H](O)[C@H]2O)c1 [NICOTINAMIDE RIBOSIDE] | 111 | 107 | 123 | – |
| CNC(=O)c1ccc[n+]([C@@H]2O[C@H](CO)[C@@H](O)[C@H]2O)c1 | 72 | 76 | 79 | – |
| CCOC(=O)c1ccc[n+]([C@@H]2O[C@H](COC(C)=O)[C@@H](OC(C)=O)[C@H]2OC(C)=O)c1 | – | – | – | Activity [4]: Non-toxic; Activity [5]: Non-toxic; Activity (HEK293 [6]): Non-toxic; Activity (HEK293 [7]): 160%; Activity [8]: 260%; Activity [9]: 130% |
| COC(=O)c1ccc[n+]([C@@H]2O[C@H](CO)[C@@H](O)[C@H]2O)c1 | 94 | 76 | 125 | – |
| O=C(NCCO)c1ccc[n+]([C@@H]2O[C@H](CO)[C@@H](O)[C@H]2O)c1 | 77 | 51 | 101 | – |
| CCOC(=O)c1ccc[n+]([C@@H]2O[C@H](CO)[C@@H](O)[C@H]2O)c1 | 92 | 169 | 103 | – |
| O=C(O)c1ccc[n+]([C@@H]2O[C@H](CO)[C@@H](O)[C@H]2O)c1 | 92 | 125 | 111 | Activity [10]: 1.7%; Activity (HEK293 [11]): 1.9%; Activity [12]: 1.5% |
| CN(C)C(=O)c1ccc[n+]([C@@H]2O[C@H](CO)[C@@H](O)[C@H]2O)c1 | 78 | 35 | 132 | – |
